Measured values from ChEMBL document CHEMBL2034980, “N⁴-Phenyl-substituted 2-acetylpyridine thiosemicarbazones: cytotoxicity against human tumor cells, structure-activity relationship studies and investigation on the mechanism of action” (Bioorg Med Chem, 2012).
Active and inactive are the calls of the source. The rule behind the calls is not given here.

How the values were obtained:
[1] = tested on: MCF7; assay: Cytotoxicity against human MCF7 cells after 48 hrs by MTT assay; type: functional, cell-based; details: for IC50: MCF7, 48 h, read-out: IC50
In short: (§1)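 MTT assay. Cells were grown in DMEM with 10% FBS and penicillin/streptomycin at 37 °C under 5% CO2, seeded at 1–2×10^3 cells/well and treated 12 h later with 1×10^-12 to 1×10^-5 M ([…] from DMSO stock, final DMSO <0.5%) for 48 h. MTT was added at 0.5 mg mL⁻¹, formazan dissolved in DMSO and read at 570 nm. IC50 is the concentration giving 50% cytotoxicity. Quadruplicates, ≥3 independent experiments.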

[2] = (§2) Cytotoxicity against human U87 cells expressing wild-type p53 after 48 hrs by MTT assay; type: functional, cell-based, U-87MG ATCC; details: U-87 MG, read-out: IC50; in short: as §1
[3] = tested on: U-87MG ATCC; assay: as §2; type: functional, cell-based; in short: as §1
[4] = tested on: T98G; assay: Cytotoxicity against human T98G cells expressing mutant p53 after 48 hrs by MTT assay; type: functional, cell-based; details: for IC50: read-out: IC50; in short: as §1
[5] = Haemolytic activity in human RBC after 1 hr by photometry; type: ADME, cell-based; details: Erythrocyte
In short: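 Human EDTA blood was spun at 700xg for 10 min and the erythrocytes washed three times in cold PBS pH 7.4, then resuspended in it. Cells were incubated with varying compound concentrations for 1 h at 37 °C with shaking. After centrifugation, released haemoglobin was read at 540 nm to give the IC50. Mean ± SD, n = 4.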

[6] = tested on: MCF7; assay: Induction of apoptosis in human MCF7 cells assessed as irregularities in cellular shape at 1 uM after 48 hrs by DAPI staining; type: functional, cell-based
[7] = tested on: MCF7; assay: Induction of apoptosis in human MCF7 cells assessed as cell shrinkage at 1 uM after 48 hrs by DAPI staining; type: functional, cell-based
[8] = tested on: MCF7; assay: Induction of apoptosis in human MCF7 cells assessed as membrane blebbing at 1 uM after 48 hrs by DAPI staining; type: functional, cell-based
[9] = tested on: MCF7; assay: Induction of apoptosis in human MCF7 cells assessed as chromatin condensation at 1 uM after 48 hrs by DAPI staining; type: functional, cell-based
In short: (§3)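 Cells were treated at 1 μM for 48 h, washed in PBS and fixed in 70% methanol for 30 min at room temperature. They were stained with 0.4 μg mL⁻¹ DAPI for 1 h in the dark, and nuclear condensation and fragmentation were scored by fluorescence microscopy (385–410 nm).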

[10] = tested on: MCF7; assay: Induction of apoptosis in human MCF7 cells assessed as DNA fragmentation at 1 uM after 48 hrs by DAPI staining; type: functional, cell-based; in short: as §3
[11] = tested on: T98G; assay: Induction of apoptosis in human T98G cells assessed as irregularities in cellular shape at 1 uM after 48 hrs by DAPI staining; type: functional, cell-based
[12] = tested on: T98G; assay: Induction of apoptosis in human T98G cells assessed as cell shrinkage at 1 uM after 48 hrs by DAPI staining; type: functional, cell-based
[13] = tested on: T98G; assay: Induction of apoptosis in human T98G cells assessed as membrane blebbing at 1 uM after 48 hrs […]; type: functional, cell-based
[14] = tested on: T98G; assay: Induction of apoptosis in human T98G cells assessed as chromatin condensation at 1 uM after 48 hrs by DAPI staining; type: functional, cell-based; in short: as §3
[15] = tested on: T98G; assay: Induction of apoptosis in human T98G cells assessed as DNA fragmentation at 1 uM after 48 hrs by DAPI staining; type: functional, cell-based; in short: as §3
[16] = tested on: U-87MG ATCC; assay: Induction of apoptosis in human U87 cells assessed as irregularities in cellular shape at 1 uM after 48 hrs by DAPI staining; type: functional, cell-based
[17] = tested on: U-87MG ATCC; assay: Induction of apoptosis in human U87 cells assessed as cell shrinkage at 1 uM after 48 hrs by DAPI staining; type: functional, cell-based
[18] = tested on: U-87MG ATCC; assay: Induction of apoptosis in human U87 cells assessed as membrane blebbing at 1 uM after 48 hrs by DAPI staining; type: functional, cell-based
[19] = tested on: U-87MG ATCC; assay: Induction of apoptosis in human U87 cells assessed as chromatin condensation at 1 uM after 48 hrs by DAPI staining; type: functional, cell-based; in short: as §3
[20] = tested on: U-87MG ATCC; assay: Induction of apoptosis in human U87 cells assessed as DNA fragmentation at 1 uM after 48 hrs by DAPI staining; type: functional, cell-based; in short: as §3
[21] = tested on: MCF7; assay: Induction of apoptosis in human MCF7 cells assessed as appearance of autophagolysosomes at 1 uM after 48 hrs by acridine orange/ethidium bromide staining-based microscopy; type: functional, cell-based
In short: (§4)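 After 48 h at 1 μM, cells were incubated for 15 min in serum-free medium containing 1 μg mL⁻¹ acridine orange and 1 μg mL⁻¹ ethidium bromide. The medium was removed and cells imaged by inverted fluorescence microscopy (530–650 nm). Green/orange nuclear patterns and acidic cytoplasmic vacuoles were scored.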

[22] = tested on: T98G; assay: Induction of apoptosis in human T98G cells assessed as appearance of autophagolysosomes at 1 uM after 48 hrs by acridine orange/ethidium bromide staining-based microscopy; type: functional, cell-based; in short: as §4
[23] = tested on: U-87MG ATCC; assay: Induction of apoptosis in human U87 cells assessed as appearance of autophagolysosomes at 1 uM after 48 hrs by acridine orange/ethidium bromide staining-based microscopy; type: functional, cell-based; in short: as §4
[24] = tested on: MCF7; assay: Induction of apoptosis in human MCF7 cells assessed as chromatin condensation at 1 uM after 48 hrs by acridine orange/ethidium bromide staining-based microscopy; type: functional, cell-based; in short: as §4
[25] = tested on: T98G; assay: Induction of apoptosis in human T98G cells assessed as chromatin condensation at 1 uM after 48 hrs by acridine orange/ethidium bromide staining-based microscopy; type: functional, cell-based; in short: as §4
[26] = tested on: U-87MG ATCC; assay: Induction of apoptosis in human U87 cells assessed as chromatin condensation at 1 uM after 48 hrs by acridine orange/ethidium bromide staining-based microscopy; type: functional, cell-based; in short: as §4

## CC(=NNC(=S)Nc1ccccc1I)c1ccccn1 (mixture of isomers)
[1]
  Activity: Dose-dependent effect
  IC50: 4.1 nM
[2]
  IC50: 6.1 nM
[3]
  Activity: Dose-dependent effect
[4]
  Activity: Dose-dependent effect
  IC50: 8.1 nM
[5]
  IC50: > 10000 nM
[6]
  Activity: Active
[7]
  Activity: Active
[8]
  Activity: Active
[9]
  Activity: Active
[10]
  Activity: Active
[11]
  Activity: Active
[12]
  Activity: Active
[13]
  Activity: Active
[14]
  Activity: Active
[15]
  Activity: Active
[16]
  Activity: Active
[17]
  Activity: Active
[18]
  Activity: Active
[19]
  Activity: Active
[20]
  Activity: Active
[21]
  Activity: Active
[22]
  Activity: Active
[23]
  Activity: Active
[24]
  Activity: Active
[25]
  Activity: Active
[26]
  Activity: Active

## CC(=NNC(=S)Nc1cccc(I)c1)c1ccccn1 (mixture of isomers)
[1]
  Activity: Dose-dependent effect
  IC50: 45 nM
[2]
  IC50: 84 nM
[3]
  Activity: Dose-dependent effect
[4]
  Activity: Dose-dependent effect
  IC50: 61 nM
[5]
  IC50: > 10000 nM
[6]
  Activity: Active
[7]
  Activity: Active
[8]
  Activity: Active
[9]
  Activity: Active
[10]
  Activity: Active
[11]
  Activity: Active
[12]
  Activity: Active
[13]
  Activity: Active
[14]
  Activity: Active
[15]
  Activity: Active
[16]
  Activity: Active
[17]
  Activity: Active
[18]
  Activity: Active
[19]
  Activity: Active
[20]
  Activity: Active
[21]
  Activity: Active
[22]
  Activity: Active
[23]
  Activity: Active
[24]
  Activity: Active
[25]
  Activity: Active
[26]
  Activity: Active

## CC(=NNC(=S)Nc1ccc(I)cc1)c1ccccn1 (mixture of isomers)
[1]
  Activity: Dose-dependent effect
  IC50: 6.6 nM
[2]
  IC50: 59 nM
[3]
  Activity: Dose-dependent effect
[4]
  Activity: Dose-dependent effect
  IC50: 64 nM
[5]
  IC50: > 10000 nM
[6]
  Activity: Active
[7]
  Activity: Active
[8]
  Activity: Active
[9]
  Activity: Active
[10]
  Activity: Active
[11]
  Activity: Active
[12]
  Activity: Active
[13]
  Activity: Active
[14]
  Activity: Active
[15]
  Activity: Active
[16]
  Activity: Active
[17]
  Activity: Active
[18]
  Activity: Active
[19]
  Activity: Active
[20]
  Activity: Active
[21]
  Activity: Active
[22]
  Activity: Active
[23]
  Activity: Active
[24]
  Activity: Active
[25]
  Activity: Active
[26]
  Activity: Active

## CC(=NNC(=S)Nc1ccccc1[N+](=O)[O-])c1ccccn1 (mixture of isomers)
[1]
  Activity: Dose-dependent effect
  IC50: 5.7 nM
[2]
  IC50: 4.3 nM
[3]
  Activity: Dose-dependent effect
[4]
  Activity: Dose-dependent effect
  IC50: 6.6 nM
[5]
  IC50: > 10000 nM
[6]
  Activity: Active
[7]
  Activity: Active
[8]
  Activity: Active
[9]
  Activity: Active
[10]
  Activity: Active
[11]
  Activity: Active
[12]
  Activity: Active
[13]
  Activity: Active
[14]
  Activity: Active
[15]
  Activity: Active
[16]
  Activity: Active
[17]
  Activity: Active
[18]
  Activity: Active
[19]
  Activity: Active
[20]
  Activity: Active
[21]
  Activity: Active
[22]
  Activity: Active
[23]
  Activity: Active
[24]
  Activity: Active
[25]
  Activity: Active
[26]
  Activity: Active

## CC(=NNC(=S)Nc1cccc([N+](=O)[O-])c1)c1ccccn1 (mixture of isomers)
[1]
  Activity: Dose-dependent effect
  IC50: 38 nM
[2]
  IC50: 69 nM
[3]
  Activity: Dose-dependent effect
[4]
  Activity: Dose-dependent effect
  IC50: 140 nM
[5]
  IC50: > 10000 nM
[6]
  Activity: Active
[7]
  Activity: Active
[8]
  Activity: Active
[9]
  Activity: Active
[10]
  Activity: Active
[11]
  Activity: Active
[12]
  Activity: Active
[13]
  Activity: Active
[14]
  Activity: Active
[15]
  Activity: Active
[16]
  Activity: Active
[17]
  Activity: Active
[18]
  Activity: Active
[19]
  Activity: Active
[20]
  Activity: Active
[21]
  Activity: Active
[22]
  Activity: Active
[23]
  Activity: Active
[24]
  Activity: Active
[25]
  Activity: Active
[26]
  Activity: Active
